Assay results as given in ChEMBL document CHEMBL4477178, “Biflorin, Isolated from the Flower Buds of Syzygium aromaticum L., Suppresses LPS-Induced Inflammatory Mediators via STAT1 Inactivation in Macrophages and Protects Mice from Endotoxin Shock” (J Nat Prod, 2016).
Activity calls are given as the source filed them. The rule behind the calls is not given here.

Tests used:
RAW264.7 [1] = test: Antiinflammatory activity in mouse RAW264.7 cell lysate assessed as inhibition of LPS-induced COX-2 expression preincubated for 1 hr followed by LPS challenge for 24 hrs by Western blot analysis; format: functional, cell-based
Outline: (§1)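 RAW 264.7 (DMEM, 10% FBS, 37 °C, 5% CO2) pretreated 1 h at 15, 30 or 60 μM, then LPS 10 ng/mL for 24 h. Lysates run on 10–12% SDS-PAGE, blotted to PVDF, probed with iNOS or COX-2 antibody (1:1000, overnight 4 °C), HRP secondary, ECL; densitometry vs β-actin. Mean ± SD of three independent experiments.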

RAW264.7 [2] = test: Antiinflammatory activity in mouse RAW264.7 cells assessed as inhibition of LPS-induced TNF-alpha production at 60 uM preincubated for 1 hr followed by LPS challenge for 24 hrs by ELISA method; format: functional
Outline: (§2)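 RAW 264.7 cells in DMEM with 10% FBS, plated at 2 × 10^5 cells/mL and incubated overnight. Pretreated with compound (15, 30 or 60 μM) for 1 h, then LPS 10 ng/mL for 24 h. PGE2 measured by competitive colorimetric ELISA, TNF-α and IL-6 by ELISA, in diluted medium. NS-398 3 μM as positive control for PGE2. Mean ± SD, three independent experiments; IC50 given for PGE2.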

RAW264.7 [3] = test: Antiinflammatory activity in mouse RAW264.7 cells assessed as inhibition of LPS-induced COX-2 promoter activity at 60 uM preincubated for 1 hr followed by LPS challenge for 6 to 12 hrs by reporter gene assay; format: functional, cell-based
Outline: (§3)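 RAW 264.7 transiently cotransfected with promoter-luciferase construct (pGL3-iNOS, pGL3-COX-2 or pTNF-α-luc) plus phRL-TK internal control; 6 h after transfection pretreated 1 h with 60 μM, then LPS 10 ng/mL for 6 or 12 h. Cells washed in cold PBS, lysed, luciferase read. Mean ± SD, three independent experiments.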

RAW264.7 [4] = test: Cytotoxicity against mouse RAW264.7 cells assessed as cell viability at 60 uM after 24 hrs by MTT assay in absence of LPS; format: cell-based; conditions: raw264.7, 24 h
Outline: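 RAW 264.7 seeded at 1 × 10^5 cells/mL, grown overnight, exposed 24 h with or without LPS; MTT (5 mg/mL stock in PBS) added 4 h at 37 °C, formazan dissolved in DMSO, absorbance at 540 nm.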

RAW264.7 [5] = test: Antiinflammatory activity in mouse RAW264.7 cells assessed as inhibition of LPS-induced COX-2 mRNA expression at 60 uM after 2 to 12 hrs by qRT-PCR method; format: functional, cell-based
Outline: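 RAW 264.7 stimulated with LPS 10 ng/mL with or without 60 μM for 2, 4, 6 and 12 h. Total RNA (1 μg) reverse-transcribed with MuLV RT and random primer; SYBR green real-time qPCR with gene-specific primers, triplicate Ct normalized to β-actin. Mean ± SD, three independent experiments.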

RAW264.7 [6] = test: Reduction in LPS-induced NF-kappa B activity in mouse RAW264.7 cells at 15 to 60 uM preincubated for 1 hr followed by LPS challenge for 12 hrs by luciferase reporter gene assay; format: cell-based
Mus musculus = test: Protection against LPS-induced mortality in C57BL/6 mouse assessed as lethality level at 5 to 10 mg/kg, ip pretreated for 1 hr followed by LPS challenge measured every 12 hrs for 96 hrs post challenge; format: functional
Outline: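 Male C57BL/6 mice (6 weeks) given compound i.p. (5 or 10 mg/kg) or vehicle 1 h before i.p. LPS (Salmonella enterica, 25 mg/kg). Water only for 12 h beforehand. Survival checked every 12 h for 96 h; n = 5 per group.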

[7] = biological target: T1, Signal transducer and activator of transcription 1 (Mus musculus) (UniProt P42225); test: Inhibition of LPS-induced STAT1 phosphorylation at Y701 in C57BL/6 mouse peritoneal macrophages at 15 to 60 uM preincubated for 1 hr followed by LPS challenge for 120 mins by Western blot analysis
T1 sequence (whole entry): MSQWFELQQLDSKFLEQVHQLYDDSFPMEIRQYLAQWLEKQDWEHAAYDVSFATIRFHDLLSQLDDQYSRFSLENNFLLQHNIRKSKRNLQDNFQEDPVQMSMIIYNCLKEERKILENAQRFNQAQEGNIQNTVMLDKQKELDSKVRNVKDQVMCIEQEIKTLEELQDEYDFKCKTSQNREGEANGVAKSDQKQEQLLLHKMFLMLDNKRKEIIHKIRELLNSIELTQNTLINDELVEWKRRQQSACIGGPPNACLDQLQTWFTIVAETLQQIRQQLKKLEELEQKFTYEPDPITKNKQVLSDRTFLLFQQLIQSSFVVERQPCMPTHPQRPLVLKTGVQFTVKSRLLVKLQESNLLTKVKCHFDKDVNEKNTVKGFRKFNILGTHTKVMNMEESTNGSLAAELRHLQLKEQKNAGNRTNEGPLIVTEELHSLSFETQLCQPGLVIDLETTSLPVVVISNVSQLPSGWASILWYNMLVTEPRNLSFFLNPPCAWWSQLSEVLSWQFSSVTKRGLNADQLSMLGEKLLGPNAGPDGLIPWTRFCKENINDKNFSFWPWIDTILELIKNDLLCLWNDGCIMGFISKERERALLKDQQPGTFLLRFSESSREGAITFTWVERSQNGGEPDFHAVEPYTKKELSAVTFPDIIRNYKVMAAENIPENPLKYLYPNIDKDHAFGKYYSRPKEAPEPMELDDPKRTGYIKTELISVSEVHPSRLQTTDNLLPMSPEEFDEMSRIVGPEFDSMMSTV
Outline: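 Thioglycolate-elicited C57BL/6 peritoneal macrophages pretreated 1 h at 15, 30 or 60 μM, then LPS 10 μg/mL: 120 min for p-STAT1 Y701, 30 min for p-STAT1 S727, 60 min for p-STAT3 Y705. Western blot with phospho-specific and total STAT antibodies, β-actin control; three independent experiments.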

RAW264.7 [8] = test: Antiinflammatory activity in mouse RAW264.7 cells assessed as inhibition of LPS-induced PGE2 production preincubated for 1 hr followed by LPS challenge for 24 hrs by ELISA method; format: functional, cell-based; outline: as §2
RAW264.7 [9] = test: Antiinflammatory activity in mouse RAW264.7 cells assessed as downregulation of LPS-induced TNF-alpha expression at 60 uM preincubated for 1 hr followed by LPS challenge for 6 to 12 hrs by luciferase reporter gene assay; format: functional, cell-based; outline: as §3
Rattus norvegicus = test: Antiinflammatory activity in Sprague-Dawley rat assessed as reduction in carrageenan induced paw edema at 15 mg/kg, ip administered 1 hr before carrageenan challenge measured at 3 hrs post challenge relative to control; format: functional
Outline: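 SD rats given compound i.p. (5, 10 or 15 mg/kg) 1 h before subplantar injection of 1% carrageenan in saline (0.1 mL) into the right hind paw. Paw volume measured by plethysmometer at 1, 3 and 5 h. Edema compared with the carrageenan-only group; seven rats per group.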

RAW264.7 [10] = test: Antiinflammatory activity in mouse RAW264.7 cell lysate assessed as inhibition of LPS-induced iNOS expression preincubated for 1 hr followed by LPS challenge for 24 hrs by Western blot analysis; format: functional, cell-based; outline: as §1

With `Cc1cc(=O)c2c(O)c([C@@H]3O[C@H](CO)[C@@H](O)[C@H](O)[C@H]3O)c(O)cc2o1` [BIFLORIN] the inhibition (RAW264.7 [1]) was “Dose-dependent effect”, the inhibition at 60 µM (RAW264.7 [2]) was 75% and the inhibition (RAW264.7 [3]) was “Active”. For the same molecule, the Activity (RAW264.7 [4]) was “Non-Toxic”, the inhibition (RAW264.7 [5]) was “Active” and the inhibition (RAW264.7 [6]) was “inactive”. The mortality (Mus musculus) was 40 - 60%, the inhibition [7] was “Active” and the IC50 (RAW264.7 [8]) was 37.1 µM. The Activity (RAW264.7 [9]) was “Active”, the inhibition in vivo at 15 mg/kg (Rattus norvegicus) was 60% and the inhibition (RAW264.7 [10]) was “Dose-dependent effect”.
